# Source: ChEMBL document CHEMBL2384907, “Identification of substituted pyrimido[5,4-b]indoles as selective Toll-like receptor 4 ligands” (J Med Chem, 2013)
# What was measured:
# Type in all cases: cell-based
# [1] = molecular target: T1, Toll-like receptor 4 (Mus musculus) (UniProt Q9QUK6); assay: Activation of TLR4 in C57BL/6 mouse BMDC cells assessed as AUC of IP10 release at 5 uM after 18 hrs by ELISA relative to N-cyclohexyl-2-(4-oxo-3-phenyl-4,5-dihydro-3H-pyrimido[5,4-b]indol-2-ylthio)acetamide
# T1 sequence (whole entry): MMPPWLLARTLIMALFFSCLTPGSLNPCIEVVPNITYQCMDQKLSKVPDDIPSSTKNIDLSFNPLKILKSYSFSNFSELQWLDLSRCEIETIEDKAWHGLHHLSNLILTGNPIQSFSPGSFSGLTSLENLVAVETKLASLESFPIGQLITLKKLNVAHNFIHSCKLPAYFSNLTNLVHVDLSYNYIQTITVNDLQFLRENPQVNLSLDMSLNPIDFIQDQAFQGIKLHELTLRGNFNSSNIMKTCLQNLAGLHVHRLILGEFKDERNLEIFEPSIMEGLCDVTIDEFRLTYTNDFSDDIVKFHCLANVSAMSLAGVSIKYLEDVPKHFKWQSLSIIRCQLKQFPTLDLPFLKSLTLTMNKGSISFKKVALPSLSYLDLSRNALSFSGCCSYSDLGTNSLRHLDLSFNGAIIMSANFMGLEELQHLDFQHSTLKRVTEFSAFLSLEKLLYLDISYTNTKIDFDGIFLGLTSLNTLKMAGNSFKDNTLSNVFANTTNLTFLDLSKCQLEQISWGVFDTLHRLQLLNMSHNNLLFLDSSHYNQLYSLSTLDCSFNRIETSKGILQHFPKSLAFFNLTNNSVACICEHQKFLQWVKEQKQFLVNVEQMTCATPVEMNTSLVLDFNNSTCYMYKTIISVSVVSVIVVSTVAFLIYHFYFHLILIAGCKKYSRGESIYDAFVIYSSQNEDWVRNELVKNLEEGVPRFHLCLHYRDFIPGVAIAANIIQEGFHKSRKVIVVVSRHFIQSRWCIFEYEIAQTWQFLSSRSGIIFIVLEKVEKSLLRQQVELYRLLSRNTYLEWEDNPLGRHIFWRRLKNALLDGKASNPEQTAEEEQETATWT
# [2] = molecular target: T1, Toll-like receptor 4 (Mus musculus); assay: Activation of TLR4 in C57BL/6 mouse BMDC cells assessed as AUC of IL6 release after 18 hrs by ELISA relative to N-cyclohexyl-2-(4-oxo-3-phenyl-4,5-dihydro-3H-pyrimido[5,4-b]indol-2-ylthio)acetamide
# Summary of the method: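 C57BL/6 bone marrow DC, 10^5 cells/well in RPMI-10% FCS, 18 h at 37 °C with titrated doses 312 nM–10 μM; supernatant IL-6 by ELISA. Each curve converted to percent activity (background subtracted, plate-adjusted), AUC by trapezoid method, normalized to reference hit set at 100 per experiment. LPS 10 ng/mL positive control; 0.5% DMSO vehicle.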
# [3] = molecular target: Toll-like receptor 4 (Homo sapiens) (UniProt O00206); assay: Activation of human TLR4 transfected in HEK293 cells after 18 hrs by SEAP assay relative to N-cyclohexyl-2-(4-oxo-3-phenyl-4,5-dihydro-3H-pyrimido[5,4-b]indol-2-ylthio)acetamide; set-up: concentration or dose not given beside the values
# Summary of the method: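 Human TLR4 HEK-Blue cells (2.5 × 10^4/well) given compound at 10 μM for 18 h, 0.5% DMSO vehicle; SEAP in supernatant read at 630 nm, normalized to reference hit set at 100. LPS 10 ng/mL positive control.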
# [4] = molecular target: Toll-like receptor 4 (Homo sapiens) (UniProt O00206); assay: Activation of TLR4 in human PBMC cells assessed as AUC of IL8 release at 10 uM after 18 hrs by ELISA relative to N-cyclohexyl-2-(4-oxo-3-phenyl-4,5-dihydro-3H-pyrimido[5,4-b]indol-2-ylthio)acetamide
# Summary of the method: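 Human PBMC from buffy coats, 1 × 10^6/mL in complete RPMI, 18 h at 37 °C, 5% CO2 with compound at 10 μM; IL-8 in supernatant by ELISA, normalized to reference hit set at 100. LPS 10 ng/mL positive control.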
# [5] = molecular target: T1, Toll-like receptor 4 (Mus musculus); assay: Activation of mouse TLR4 transfected in HEK293 cells after 18 hrs by SEAP assay relative to N-cyclohexyl-2-(4-oxo-3-phenyl-4,5-dihydro-3H-pyrimido[5,4-b]indol-2-ylthio)acetamide
# Summary of the method: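 Mouse TLR4 HEK-Blue cells (2.5 × 10^4/well) given titrated doses 312 nM–10 μM for 18 h, 0.5% DMSO vehicle; SEAP at 630 nm. Percent-activity curves, AUC by trapezoid method, normalized to reference hit set at 100. LPS 10 ng/mL control.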
# [6] = Cytotoxicity against mouse BMDC cells up to 10 uM after overnight incubation by MTT assay
# Summary of the method: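 BMDC (10^5/well) incubated 18 h with graded concentrations alongside 0.5% DMSO vehicle and MPLA 1 μg/mL; cells lysed after overnight MTT incubation, absorbance 570 nm minus 650 nm reference. Triplicates, mean ± SEM, two independent experiments.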
# Chain of Toll-like receptor 4 (Homo sapiens) (O00206 whole entry): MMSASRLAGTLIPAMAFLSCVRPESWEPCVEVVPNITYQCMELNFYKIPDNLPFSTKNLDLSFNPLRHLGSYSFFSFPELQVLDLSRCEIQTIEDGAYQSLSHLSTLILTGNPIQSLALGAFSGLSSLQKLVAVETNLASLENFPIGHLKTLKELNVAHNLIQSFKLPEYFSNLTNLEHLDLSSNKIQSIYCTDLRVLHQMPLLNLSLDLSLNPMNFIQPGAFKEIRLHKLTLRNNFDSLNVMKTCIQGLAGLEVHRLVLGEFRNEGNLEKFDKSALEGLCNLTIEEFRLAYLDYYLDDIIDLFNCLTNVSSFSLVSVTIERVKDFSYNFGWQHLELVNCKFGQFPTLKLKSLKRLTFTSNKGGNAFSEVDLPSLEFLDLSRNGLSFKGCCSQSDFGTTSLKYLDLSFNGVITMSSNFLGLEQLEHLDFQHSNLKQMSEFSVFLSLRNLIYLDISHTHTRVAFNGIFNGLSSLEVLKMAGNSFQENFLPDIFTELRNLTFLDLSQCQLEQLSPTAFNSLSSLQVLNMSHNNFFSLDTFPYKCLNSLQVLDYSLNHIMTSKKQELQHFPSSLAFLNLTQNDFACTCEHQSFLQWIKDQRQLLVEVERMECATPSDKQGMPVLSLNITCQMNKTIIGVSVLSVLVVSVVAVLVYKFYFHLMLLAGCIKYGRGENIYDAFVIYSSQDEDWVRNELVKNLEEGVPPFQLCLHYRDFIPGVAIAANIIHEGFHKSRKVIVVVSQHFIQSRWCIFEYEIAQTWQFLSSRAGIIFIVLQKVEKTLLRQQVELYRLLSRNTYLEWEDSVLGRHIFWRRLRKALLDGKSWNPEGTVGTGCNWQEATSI
SMILES,Activity [1],Activity [2],Activity [3],Activity [4],Activity [5],Activity [6]
Cn1c2ccccc2c2nc(SCC(=O)NC3CCCCC3)n(-c3ccccc3)c(=O)c21,99%,101%,92%,79%,100%,Non-toxic
CCCn1c2ccccc2c2nc(SCC(=O)NC3CCCCC3)n(-c3ccccc3)c(=O)c21,,,,,,Non-toxic
N#CCn1c2ccccc2c2nc(SCC(=O)NC3CCCCC3)n(-c3ccccc3)c(=O)c21,64%,98%,19%,30%,55%,Non-toxic
CCCCCn1c2ccccc2c2nc(SCC(=O)NC3CCCCC3)n(-c3ccccc3)c(=O)c21,< 1%,5%,11%,1%,6%,
CN(C(=O)CSc1nc2c3ccccc3n(C)c2c(=O)n1-c1ccccc1)C1CCCCC1,< 1%,< 1%,< 1%,5%,1%,
Cc1cccc(NC(=O)CSc2nc3c([nH]c4ccccc43)c(=O)n2-c2ccccc2)c1,55%,19%,116%,54%,13%,
CCCCCCCC/C=C\CCCCCCCC(=O)OC[C@H](COP(=O)(O)OCCNC(=O)CSc1nc2c([nH]c3ccccc32)c(=O)n1-c1ccccc1)OC(=O)CCCCCCC/C=C\CCCCCCCC,< 1%,< 1%,< 1%,< 1%,< 1%,
